# Assay results reported in ChEMBL document CHEMBL4007497, “Development of Potent and Selective Antagonists for the UTP-Activated P2Y4 Receptor” (J Med Chem, 2017).
# pIC50: −log10 of the molar value. “And” between values parts separate entries of the source, which are not always exact repeats. Equal entries are not always repeated.
# Tests used:
# P2Y purinoceptor 4 [1] = target: T1, P2Y purinoceptor 4 (Homo sapiens, UniProt P51582); assay: Antagonist activity at human P2Y4 receptor transfected in human 1321N1 cells assessed as inhibition of UTP-activated intracellular calcium mobilization preincubated for 30 mins followed by UTP addition by fluo-4-dye based fluorescence assay; assay type: functional, cell-based
# Summary of the method: (§1)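 1321N1 astrocytoma cells stably expressing the human P2Y subtype, grown in DMEM with 10 % FCS and 200 μg/mL G418 at 37 °C. Plated 50,000 cells/well about 24 h before testing. Cells loaded with fluo-4 AM for 1 h, then placed in HBSS and preincubated 30 min with compound. Agonist was injected at about EC80: ADP 500 nM (P2Y1), UTP 500 nM (P2Y2, P2Y4), UDP 750 nM (P2Y6). Fluorescence read at ex 488/em 525 nm. At least three independent experiments in duplicate. IC50 obtained by nonlinear regression.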
# P2Y purinoceptor 4 [2] = target: T1, P2Y purinoceptor 4; assay: Antagonist activity at human P2Y4 receptor transfected in human 1321N1 cells assessed as inhibition of UTP-activated intracellular calcium mobilization at 30 uM preincubated for 30 mins followed by UTP addition by fluo-4-dye based fluorescence assay; assay type: functional, cell-based
# P2Y purinoceptor 4 [3] = target: T1, P2Y purinoceptor 4; assay: Antagonist activity at human P2Y4 receptor transfected in human 1321N1 cells assessed as inhibition of UTP-activated intracellular calcium mobilization at 100 uM preincubated for 30 mins followed by UTP addition by fluo-4-dye based fluorescence assay; assay type: functional, cell-based
# P2Y purinoceptor 6 [4] = target: T2, P2Y purinoceptor 6 (Homo sapiens, UniProt Q15077); assay: Antagonist activity at human P2Y6 receptor transfected in human 1321N1 cells assessed as inhibition of UDP-activated intracellular calcium mobilization at 50 uM preincubated for 30 mins followed by UDP addition by fluo-4-dye based fluorescence assay; assay type: functional, cell-based
# P2Y purinoceptor 1 [5] = target: T3, P2Y purinoceptor 1 (Homo sapiens, UniProt P47900); assay: Antagonist activity at human P2Y1 receptor transfected in human 1321N1 cells assessed as inhibition of ADP-activated intracellular calcium mobilization preincubated for 30 mins followed by ADP addition by fluo-4-dye based fluorescence assay; assay type: functional, cell-based; summary of the method: as §1
# P2Y purinoceptor 1 [6] = target: T3, P2Y purinoceptor 1; assay: Antagonist activity at human P2Y1 receptor transfected in human 1321N1 cells assessed as inhibition of ADP-activated intracellular calcium mobilization at 50 uM preincubated for 30 mins followed by ADP addition by fluo-4-dye based fluorescence assay; assay type: functional, cell-based
# P2Y purinoceptor 2 = P2Y purinoceptor 2 (Homo sapiens, UniProt P41231); assay: Antagonist activity at human P2Y2 receptor transfected in human 1321N1 cells assessed as inhibition of UTP-activated intracellular calcium mobilization preincubated for 30 mins followed by UTP addition by fluo-4-dye based fluorescence assay; assay type: functional, cell-based; summary of the method: as §1
# P2Y purinoceptor 6 [7] = target: T2, P2Y purinoceptor 6; assay: Antagonist activity at human P2Y6 receptor transfected in human 1321N1 cells assessed as inhibition of UDP-activated intracellular calcium mobilization preincubated for 30 mins followed by UDP addition by fluo-4-dye based fluorescence assay; assay type: functional, cell-based; summary of the method: as §1
# P2Y purinoceptor 12 = P2Y purinoceptor 12 (Homo sapiens, UniProt Q9H244); assay: Antagonist activity at human P2Y12 receptor expressed in CHO cells assessed as inhibition of 2-MeSADP-induced beta-arrestin translocation preincubated for 30 mins followed by 2-MeSADP addition measured after 90 mins by luminescence-based topcount method; assay type: cell-based
# Chain of P2Y purinoceptor 12 (Q9H244 whole entry): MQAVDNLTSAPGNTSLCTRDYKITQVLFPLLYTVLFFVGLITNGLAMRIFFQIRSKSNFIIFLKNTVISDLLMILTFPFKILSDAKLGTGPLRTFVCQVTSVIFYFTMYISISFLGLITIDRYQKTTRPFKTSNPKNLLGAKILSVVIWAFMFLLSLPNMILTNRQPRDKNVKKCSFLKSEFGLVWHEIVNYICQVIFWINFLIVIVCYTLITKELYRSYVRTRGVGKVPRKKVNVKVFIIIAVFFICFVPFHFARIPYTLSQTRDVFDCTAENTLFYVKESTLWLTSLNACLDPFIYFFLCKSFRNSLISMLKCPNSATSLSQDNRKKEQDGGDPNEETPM
# Chain of P2Y purinoceptor 2 (P41231 whole entry): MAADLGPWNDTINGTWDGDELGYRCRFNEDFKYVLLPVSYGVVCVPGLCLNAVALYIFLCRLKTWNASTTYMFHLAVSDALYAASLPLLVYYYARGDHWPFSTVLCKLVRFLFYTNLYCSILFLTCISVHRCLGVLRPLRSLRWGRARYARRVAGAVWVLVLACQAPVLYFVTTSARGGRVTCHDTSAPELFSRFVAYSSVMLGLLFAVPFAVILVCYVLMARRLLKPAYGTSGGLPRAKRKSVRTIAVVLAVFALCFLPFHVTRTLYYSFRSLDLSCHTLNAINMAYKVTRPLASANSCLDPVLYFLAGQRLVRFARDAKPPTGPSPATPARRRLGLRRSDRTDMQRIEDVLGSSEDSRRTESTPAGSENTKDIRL
# T2 sequence (Q15077 whole entry): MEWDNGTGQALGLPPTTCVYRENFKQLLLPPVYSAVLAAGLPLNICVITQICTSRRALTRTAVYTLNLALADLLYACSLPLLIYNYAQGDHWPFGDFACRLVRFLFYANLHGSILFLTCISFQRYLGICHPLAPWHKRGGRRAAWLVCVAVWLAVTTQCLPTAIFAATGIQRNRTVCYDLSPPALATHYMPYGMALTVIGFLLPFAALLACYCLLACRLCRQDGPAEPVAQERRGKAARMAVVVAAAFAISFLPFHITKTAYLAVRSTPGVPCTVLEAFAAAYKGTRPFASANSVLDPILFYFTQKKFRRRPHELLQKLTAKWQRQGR
# T3 sequence (P47900 whole entry): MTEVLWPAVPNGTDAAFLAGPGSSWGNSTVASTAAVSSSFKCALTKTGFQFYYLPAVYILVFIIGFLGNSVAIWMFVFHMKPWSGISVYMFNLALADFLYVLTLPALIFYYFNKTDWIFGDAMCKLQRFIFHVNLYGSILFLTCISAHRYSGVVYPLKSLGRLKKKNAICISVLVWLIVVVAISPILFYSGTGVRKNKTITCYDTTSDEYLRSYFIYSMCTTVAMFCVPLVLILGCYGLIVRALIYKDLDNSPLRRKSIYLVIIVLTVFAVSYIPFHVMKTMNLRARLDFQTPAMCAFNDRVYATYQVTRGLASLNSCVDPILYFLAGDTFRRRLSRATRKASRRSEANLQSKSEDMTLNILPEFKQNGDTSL
# T1 sequence (P51582 whole entry): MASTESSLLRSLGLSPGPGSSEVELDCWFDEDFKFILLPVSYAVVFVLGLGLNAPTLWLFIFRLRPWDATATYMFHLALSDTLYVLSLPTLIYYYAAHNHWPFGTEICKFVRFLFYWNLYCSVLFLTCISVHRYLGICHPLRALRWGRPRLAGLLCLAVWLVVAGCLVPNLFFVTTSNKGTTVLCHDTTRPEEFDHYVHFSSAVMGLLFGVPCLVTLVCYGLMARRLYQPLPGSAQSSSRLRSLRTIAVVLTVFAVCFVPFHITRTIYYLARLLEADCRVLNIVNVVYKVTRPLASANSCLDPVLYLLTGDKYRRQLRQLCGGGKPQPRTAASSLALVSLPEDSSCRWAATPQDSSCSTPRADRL
SMILES,pIC50 (P2Y purinoceptor 4 [1]),further results
Nc1c(S(=O)(=O)O)cc(Nc2ccc(F)cc2)c2c1C(=O)c1ccccc1C2=O,5.39,
Nc1c(S(=O)(=O)O)cc(Nc2ccc(F)cc2C(=O)O)c2c1C(=O)c1ccccc1C2=O [listing 1 of 3 here],< 4.00,
Nc1c(S(=O)(=O)O)cc(Nc2ccc(Oc3ccc(Cl)cc3)cc2)c2c1C(=O)c1ccccc1C2=O,6.43,
Nc1c(S(=O)(=O)O)cc(Nc2cc(F)cc(F)c2)c2c1C(=O)c1ccccc1C2=O,4.90,
Cc1cc(Nc2cccc(F)c2)c2c(c1N)C(=O)c1ccccc1C2=O,< 4.52,inhibition (P2Y purinoceptor 4 [2]): -4%
Nc1c(S(=O)(=O)O)cc(Nc2ccc(Br)cc2)c2c1C(=O)c1ccccc1C2=O,5.48,
COc1cc(Nc2cc(S(=O)(=O)O)c(N)c3c2C(=O)c2ccccc2C3=O)cc(OC)c1,5.03,
Nc1c(S(=O)(=O)O)cc(Nc2ccc(Cl)cc2C(=O)O)c2c1C(=O)c1ccccc1C2=O,< 4.00,inhibition (P2Y purinoceptor 4 [3]): 31%
COc1cc(Nc2cc(S(=O)(=O)O)c(N)c3c2C(=O)c2ccccc2C3=O)ccc1F,5.81,
Cc1ccc(Nc2cc(S(=O)(=O)O)c(N)c3c2C(=O)c2ccccc2C3=O)cc1,5.55,
Nc1c(S(=O)(=O)O)cc(Nc2cccc3ccccc23)c2c1C(=O)c1ccccc1C2=O,5.13,
Nc1c(S(=O)(=O)O)cc(Nc2ccc(Br)cc2C(=O)O)c2c1C(=O)c1ccccc1C2=O,< 4.00,inhibition (P2Y purinoceptor 4 [2]): 30%
Nc1c(S(=O)(=O)O)cc(Nc2ccc(F)cc2C(=O)O)c2c1C(=O)c1ccccc1C2=O [listing 2 of 3 here],< 4.00,
Nc1c(S(=O)(=O)O)cc(Nc2ccc(Oc3ccccc3)cc2)c2c1C(=O)c1ccccc1C2=O,5.71,
Nc1c(S(=O)(=O)O)cc(Nc2cccc(Br)c2)c2c1C(=O)c1ccccc1C2=O,5.16,
Cc1cc(Nc2cc(S(=O)(=O)O)c(N)c3c2C(=O)c2ccccc2C3=O)ccc1Cl,5.78,
Nc1c(S(=O)(=O)O)cc(Nc2cccc(C(=O)O)c2)c2c1C(=O)c1ccccc1C2=O,4.63,
Nc1c(S(=O)(=O)O)cc(Nc2ccc(Cl)cc2)c2c1C(=O)c1ccccc1C2=O,5.52,
Nc1c(S(=O)(=O)O)cc(Nc2ccc(SCc3cccnc3)cc2)c2c1C(=O)c1ccccc1C2=O,6.39,inhibition (P2Y purinoceptor 6 [4]): 12%; pIC50 (P2Y purinoceptor 1 [5]): 4.60; inhibition (P2Y purinoceptor 1 [6]): 61%; pIC50 (P2Y purinoceptor 2): 4.88; pIC50 (P2Y purinoceptor 6 [7]): < 4.00; pIC50 (P2Y purinoceptor 12): 5.44
Cc1ccc(C)c(Sc2ccc(Nc3cc(S(=O)(=O)O)c(N)c4c3C(=O)c3ccccc3C4=O)cc2)c1,6.40,pIC50 (P2Y purinoceptor 1 [5]): 5.57; pIC50 (P2Y purinoceptor 2): 5.19; pIC50 (P2Y purinoceptor 6 [7]): 5.57; pIC50 (P2Y purinoceptor 12): 5.53
Nc1c(S(=O)(=O)O)cc(Nc2cccc(F)c2)c2c1C(=O)c1ccccc1C2=O,5.86,
Nc1c(S(=O)(=O)O)cc(Nc2ccc(Nc3nc(Cl)nc(Nc4cccc(S(=O)(=O)O)c4)n3)c(S(=O)(=O)O)c2)c2c1C(=O)c1ccccc1C2=O [RB 2],5.94,

SMILES,pIC50 (P2Y purinoceptor 4 [1]),further results
Nc1c(S(=O)(=O)O)cc(Nc2ccc([N+](=O)[O-])cc2C(=O)O)c2c1C(=O)c1ccccc1C2=O,< 4.52,inhibition (P2Y purinoceptor 4 [2]): 30%
Nc1c(S(=O)(=O)O)cc(NCCc2ccccc2)c2c1C(=O)c1ccccc1C2=O,5.14,
Nc1c(S(=O)(=O)O)cc(Nc2ccc(C(=O)O)cc2)c2c1C(=O)c1ccccc1C2=O,4.52,inhibition (P2Y purinoceptor 4 [2]): 57%
Cc1ccccc1Nc1cc(S(=O)(=O)O)c(N)c2c1C(=O)c1ccccc1C2=O,5.46,
Cc1cc(Nc2cc(S(=O)(=O)O)c(N)c3c2C(=O)c2ccccc2C3=O)ccc1O,6.13,pIC50 (P2Y purinoceptor 1 [5]): 5.12; pIC50 (P2Y purinoceptor 2): 4.79; pIC50 (P2Y purinoceptor 6 [7]): 5.32; pIC50 (P2Y purinoceptor 12): 7.22
Nc1c(S(=O)(=O)O)cc(Nc2ccc(Cc3ccccc3)cc2)c2c1C(=O)c1ccccc1C2=O,5.46,
Nc1c(S(=O)(=O)O)cc(Nc2ccc(Nc3ccccc3)cc2)c2c1C(=O)c1ccccc1C2=O,5.72,
Cc1cc(Nc2ccc(F)cc2C(=O)O)c2c(c1N)C(=O)c1ccccc1C2=O,4.00,inhibition (P2Y purinoceptor 4 [3]): 57%
Nc1c(S(=O)(=O)O)cc(Nc2ccccc2Cl)c2c1C(=O)c1ccccc1C2=O,5.03,
COc1ccc(Nc2cc(S(=O)(=O)O)c(N)c3c2C(=O)c2ccccc2C3=O)cc1,5.59,
COc1cccc(Nc2cc(S(=O)(=O)O)c(N)c3c2C(=O)c2ccccc2C3=O)c1 [listing 1 of 3 here],,inhibition (P2Y purinoceptor 4 [2]): 77%
O=C1c2ccccc2C(=O)c2c(Nc3cccc(F)c3)cc(S(=O)(=O)O)cc21,4.52,
Nc1c(S(=O)(=O)O)cc(Nc2cc(Cl)ccc2C(=O)O)c2c1C(=O)c1ccccc1C2=O,5.56,
COc1cccc(Nc2cc(S(=O)(=O)O)c(N)c3c2C(=O)c2ccccc2C3=O)c1 [listing 2 of 3 here],5.77,
Cc1cc(Cl)ccc1Nc1cc(S(=O)(=O)O)c(N)c2c1C(=O)c1ccccc1C2=O,5.66,
CCc1ccc(Nc2cc(S(=O)(=O)O)c(N)c3c2C(=O)c2ccccc2C3=O)cc1,5.49,
COc1cc(Nc2cc(S(=O)(=O)O)c(N)c3c2C(=O)c2ccccc2C3=O)ccc1C,5.38,
Nc1c(S(=O)(=O)O)cc(Nc2ccccc2)c2c1C(=O)c1ccccc1C2=O [ACID BLUE 25],5.51 to 5.71,pIC50 (P2Y purinoceptor 1 [5]): 4.75; pIC50 (P2Y purinoceptor 2): 4.77; pIC50 (P2Y purinoceptor 6 [7]): 5.55; pIC50 (P2Y purinoceptor 12): 5.51
Nc1c(S(=O)(=O)O)cc(Nc2ccc(O)cc2)c2c1C(=O)c1ccccc1C2=O,5.50,
COc1cccc(Nc2cc(S(=O)(=O)O)c(N)c3c2C(=O)c2ccccc2C3=O)c1 [listing 3 of 3 here],< 5.00,
CCCc1cccc(Nc2cc(S(=O)(=O)O)c(N)c3c2C(=O)c2ccccc2C3=O)c1,5.52,
Cc1ccc(C)c(Nc2cc(S(=O)(=O)O)c(N)c3c2C(=O)c2ccccc2C3=O)c1,4.95,

SMILES,pIC50 (P2Y purinoceptor 4 [1]),further results
CCc1cccc(Nc2cc(S(=O)(=O)O)c(N)c3c2C(=O)c2ccccc2C3=O)c1,5.82,
Nc1c(S(=O)(=O)O)cc(Nc2ccc(Oc3ccc(F)cc3)cc2)c2c1C(=O)c1ccccc1C2=O,5.77,
COc1ccccc1Nc1cc(S(=O)(=O)O)c(N)c2c1C(=O)c1ccccc1C2=O,5.40,
Cc1ccc(Nc2cc(S(=O)(=O)O)c(N)c3c2C(=O)c2ccccc2C3=O)c(C)c1,5.45,
Nc1c(S(=O)(=O)O)cc(Nc2ccc(Oc3ccc(Br)cc3)cc2)c2c1C(=O)c1ccccc1C2=O,5.75,
CCc1ccccc1Nc1cc(S(=O)(=O)O)c(N)c2c1C(=O)c1ccccc1C2=O,5.45,
Nc1c(S(=O)(=O)O)cc(Nc2ccc(O)cc2C(=O)O)c2c1C(=O)c1ccccc1C2=O,4.68,
Cc1cc(C)cc(Nc2cc(S(=O)(=O)O)c(N)c3c2C(=O)c2ccccc2C3=O)c1,5.19,
COc1ccc(Nc2cc(S(=O)(=O)O)c(N)c3c2C(=O)c2ccccc2C3=O)cc1OC,5.30,
Nc1c(S(=O)(=O)O)cc(Nc2ccccc2C(=O)O)c2c1C(=O)c1ccccc1C2=O,5.21,
Nc1c(S(=O)(=O)O)cc(Nc2ccc(Sc3ccccc3)cc2)c2c1C(=O)c1ccccc1C2=O,5.93,
Nc1c(S(=O)(=O)O)cc(Nc2cccc(Cl)c2)c2c1C(=O)c1ccccc1C2=O,5.63,
Cc1cccc(Nc2cc(S(=O)(=O)O)c(N)c3c2C(=O)c2ccccc2C3=O)c1C,5.58,
Cc1cccc(Nc2cc(S(=O)(=O)O)c(N)c3c2C(=O)c2ccccc2C3=O)c1,5.65,
COc1cc(Nc2cc(S(=O)(=O)O)c(N)c3c2C(=O)c2ccccc2C3=O)ccc1Cl,5.47,
Nc1c(S(=O)(=O)O)cc(Nc2ccc(Nc3nc(Cl)nc(Nc4ccc(S(=O)(=O)O)cc4)n3)c(S(=O)(=O)O)c2)c2c1C(=O)c1ccccc1C2=O,6.20,
Nc1c(S(=O)(=O)O)cc(Nc2cc(F)ccc2C(=O)O)c2c1C(=O)c1ccccc1C2=O,< 4.00,inhibition (P2Y purinoceptor 4 [3]): 33%
Nc1c(S(=O)(=O)O)cc(NCc2ccccc2)c2c1C(=O)c1ccccc1C2=O,4.84,
COc1cccc(Nc2cc(C)c(N)c3c2C(=O)c2ccccc2C3=O)c1,< 4.52,inhibition (P2Y purinoceptor 4 [2]): 38%
Nc1c(S(=O)(=O)O)cc(Nc2cccc(F)c2C(=O)O)c2c1C(=O)c1ccccc1C2=O,< 4.00,inhibition (P2Y purinoceptor 4 [3]): 10%
Cc1ccc(Sc2ccc(Nc3cc(S(=O)(=O)O)c(N)c4c3C(=O)c3ccccc3C4=O)cc2)cc1C,6.32,pIC50 (P2Y purinoceptor 1 [5]): 5.34; pIC50 (P2Y purinoceptor 2): 4.99; pIC50 (P2Y purinoceptor 6 [7]): 5.36; pIC50 (P2Y purinoceptor 12): 5.63
Nc1c(S(=O)(=O)O)cc(Nc2ccc(F)cc2C(=O)O)c2c1C(=O)c1ccccc1C2=O [listing 3 of 3 here],,inhibition (P2Y purinoceptor 4 [3]): 17% and 25%
